From PubChem
S100A4 MyoIIA: blocks human S100A4 binding to myosin IIA peptide; P26447; S100A4/TAMRA-MyoIIA peptide fluorescence polarization; inhibition, % at 10.7 µM; actives 0.14% (n = 360,000);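 active means mean inhibition of at least 70% across replicates, with every replicate also reaching that level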
Target sequence (P26447 whole entry, looked up): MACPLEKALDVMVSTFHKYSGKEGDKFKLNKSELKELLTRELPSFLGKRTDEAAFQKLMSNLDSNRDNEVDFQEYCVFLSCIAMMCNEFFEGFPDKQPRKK
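Test system: S100A4 monomer protein; Medium: HEPES pH 7.2 with CaCl2, KCl, NaCl, DTT, Triton; Probe or stimulus: TAMRA-labelled myosin IIA heavy-chain peptide probe, 5 nM; Doses: one dose per compound; Times: polarization read 5 min after assay mix addition, stable 5–60 min; Benchmarks: neutral control DMSO, positive control TFP.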
AF4-AF9 inh: blocks AF4 peptide binding to human AF9. AlphaScreen, biotin-AF4 peptide binding to FLAG-AF9. inhibition, % at 10 µM. actives 0.47% (n = 350,000). AID 651704;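 active means every replicate reaching a set inhibition limit, whatever the replicate mean, cut at about 25% in these data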;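 further: 0% = plate neutral control median and 100% = total signal loss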
DENV2 CPE rescue: protects cells from dengue virus 2 cytopathic effect; DENV2-infected cells, cytopathic effect rescue, plate reader; actives 1.7% (n = 350,000); CPE inhibition, % at 9.99 µM; in the data active means CPE inhibition above about 20%, passing the limit was not always enough; tested in BHK-21 cells;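 further: 0% = median of neutral control wells and 100% = median of positive control wells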
CaV13 FRET inh: Primary screen for inhibitors of IQ motif and Ca2+-dependent inactivation inhibitor domain binding in CACNA1D, Förster resonance energy transfer in living cells, …; HEK cells, CFP/YFP FRET ICDI-IQ, plate reader, 10 min; percent FRET-ratio fall versus neutral wells; actives 0.098% (n = 340,000); inhibition, % at 12.3 µM;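 active means mean replicate inhibition of at least 30% and at least 1% of replicates passing that level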;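 further: 0% = median of the neutral control wells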
SIRT5 inh: sirtuin-5 (human) deacylase inhibition. Q9NXA8. Purified SirT5, succinyl-peptide AMC, trypsin-coupled fluorescence. inhibition, % at 15 µM. actives 1.1% (n = 330,000); in the data active means inhibition above about 15%
Target sequence (Q9NXA8 whole entry, looked up): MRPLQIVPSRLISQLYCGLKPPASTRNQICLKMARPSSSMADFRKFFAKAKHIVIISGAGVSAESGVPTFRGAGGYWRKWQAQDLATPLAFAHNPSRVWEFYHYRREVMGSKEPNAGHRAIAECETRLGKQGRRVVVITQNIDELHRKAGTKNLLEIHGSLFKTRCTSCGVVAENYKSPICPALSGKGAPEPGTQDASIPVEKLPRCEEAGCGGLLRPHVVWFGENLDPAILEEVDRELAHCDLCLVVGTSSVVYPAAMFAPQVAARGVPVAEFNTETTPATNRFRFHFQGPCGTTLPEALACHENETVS
An asterisk follows results filed as active; x = not tested or not shown; + = active, no number. Compounds with a hit are over-represented: about 2.7% of the library has one in this group of screens.

SMILES	S100A4 MyoIIA	AF4-AF9 inh	DENV2 CPE rescue	CaV13 FRET inh	SIRT5 inh
C[C@H](CO)N1C[C@H](C)[C@@H](CN(C)CC2CCCCC2)OCCCC[C@H](C)Oc2ccc(NC(=O)Nc3ccc4c(c3)OCO4)cc2C1=O	2	-14	-7	x	-2
CC[C@H](C)C(C(=O)N1CCN(C(=O)OC(C)(C)C)CC1)n1cc(C(CC(C)C)NC(=O)OC(C)(C)C)nn1 (some centres not stated)	-3	-5	32*	-11	x
CCOc1ccc2ccccc2c1C(=O)N1CCN(c2ccccc2)CC1	1	-86	-10	-7	19*
C[C@H](CO)N1C[C@H](C)[C@H](CN(C)Cc2ccc3c(c2)OCO3)Oc2ccc(NS(C)(=O)=O)cc2C1=O	4	-12	-3	x	0
Cc1cccc(-c2ccc([C@@H]3[C@H]4CN(S(=O)(=O)c5cccc(C)c5)CCCCN4[C@H]3CO)cc2)c1	8	0	-2	x	6
Cc1cn([C@H]2C[C@H](O)[C@@H](CNCc3ccc4ncccc4c3)O2)c(=O)[nH]c1=O	-4	1	94*	-6	7
C[C@@H]1CCCCO[C@@H](CN(C)C(=O)Nc2ccccc2)[C@H](C)CN([C@H](C)CO)C(=O)c2cc(NC(=O)Nc3ccc(F)cc3)ccc2O1	-4	0	-5	x	2
COc1ccc2c3c([nH]c2c1)[C@H](CO)N(C(=O)c1ccccc1)CC31CCN(C)CC1	11	-3	11	x	9
Cc1ccccc1S(=O)(=O)N1CC[C@@H]2[C@@H](CO)N(C)c3ccc(-c4cccc(F)c4)cc3[C@@H]21	x	x	44*	x	x
CCOc1ccc2nc(NCCCNC(=O)c3cc(OC)c(OC)c(OC)c3)c(C#N)cc2c1	0	-18	7	+	-9
CCC(=O)N(C)C[C@H]1Oc2cc(/C=C/c3ccccc3)ccc2S(=O)(=O)N([C@@H](C)CO)C[C@H]1C	-3	13	-9	x	8
CC(=O)c1ccc(NC(=O)c2ccc(NC(=O)CCS(=O)(=O)c3cccs3)cc2)cc1	10	-3	x	3	-4
CC(=O)c1ccc(Nc2nc(C(N)C3CCCCC3)cs2)cc1 (configuration not stated)	-13	2	4	-6	-1
CC(C)c1ccc(/C=N/N2CCN(c3ccccn3)CC2)cc1	2	1	47*	-4	0
O=C(CC1CC1)Nc1ccc2c(c1)[C@@H]1C[C@H](CC(=O)N3CCCCC3)O[C@H](CO)[C@@H]1O2	5	1	-1	x	3
COc1cccc(CN(C)Cc2nc3cc(C(F)(F)F)ccc3c(=O)[nH]2)c1	-4	36*	2	-14	-2
CC(=O)N1[C@@H]2c3ccc(-c4cccnc4)c(=O)n3C[C@H]1[C@H](CO)[C@H]2C(=O)N1CCc2ccccc2C1	19	-1	-1	x	-42
O=C(c1ccncc1)N1C[C@@H]2[C@H](c3ccccc31)[C@@H](CO)N2C(=O)CN1CCOCC1	97*	3	9	x	7
CCOC(=O)c1ccc(NC(=O)c2ccco2)cc1	1	3	2	-5	17*
O=C(Nc1cccc(C(F)(F)F)c1)c1csc([C@H]2C[C@H](O)[C@@H](CO)O2)n1	-5	-1	-1	-6	0
C[C@@H]1CCCCO[C@@H](CN(C)S(=O)(=O)c2ccccc2)[C@@H](C)CN([C@H](C)CO)C(=O)c2cc(NS(=O)(=O)c3ccc(F)cc3)ccc2O1	-1	-6	10	-10	-2
COc1ccc2c3c(n(C)c2c1)[C@@H](CO)N(Cc1ccc2c(c1)OCO2)CC31CCN(C(=O)c2ccc3c(c2)OCO3)CC1	x	-1	11	x	x
CCc1ccc(OCCNc2cc(N3CCNC(C)C3)ccc2[N+](=O)[O-])cc1 (configuration not stated)	-6	37*	x	-6	0
C[C@@H]1CN([C@H](C)CO)C(=O)c2cc(NC(=O)CCCCCC(=O)Nc3ccccc3N)ccc2O[C@@H](C)CCCCO[C@H]1CN(C)Cc1ccc(Cl)c(Cl)c1	0	-1	-9	x	x
COCC(=O)N1[C@@H](C#N)[C@@H](c2ccccc2-c2ccccc2F)[C@@H]1CO	14	-3	-2	x	-5
CC(C)NC(=O)Nc1ccc2c(c1)CC(=O)N([C@H](C)CO)C[C@H](C)[C@H](CN(C)C(=O)NC1CCCCC1)O2	9	-4	-7	x	1
